Test results published in ChEMBL document CHEMBL3580658, “Bisthiodiketopiperazines and Acorane Sesquiterpenes Produced by the Marine-Derived Fungus Penicillium adametzioides AS-53 on Different Culture Media” (J Nat Prod, 2015).
≈ marks a conversion by molar mass, not a printed value.

How the values were obtained:
Vibrio parahaemolyticus = test: Antimicrobial activity against Vibrio parahaemolyticus QDIO-8 by XTT assay; type: functional
Outline: (§1)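 Bacterial panel of two human-pathogenic and seven aquacultural strains, run by a previously described method. Chloramphenicol served as the positive control against bacteria.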

Gaeumannomyces graminis = test: Antimicrobial activity against Gaeumannomyces graminis QDAU-3 by XTT assay; type: functional
Outline: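 Plant-pathogenic fungus strain QDAU-3 was obtained from Qingdao Agricultural University and tested by a previously described method. Amphotericin B was the positive control against fungi.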

A549 = test: Cytotoxicity against human A549 cells by tetrazolium salt based quantitative colorimetric assay; type: functional, cell-based
DU-145 = test: Cytotoxicity against human DU145 cells by tetrazolium salt based quantitative colorimetric assay; type: functional, cell-based
HeLa = test: Cytotoxicity against human HeLa cells by tetrazolium salt based quantitative colorimetric assay; type: functional, cell-based
HepG2 = test: Cytotoxicity against human HepG2 cells by tetrazolium salt based quantitative colorimetric assay; type: functional, cell-based
[1] = Cytotoxicity against human HuH7 cells by tetrazolium salt based quantitative colorimetric assay; type: functional, cell-based; settings: Huh-7
[2] = Cytotoxicity against human L02 cells by tetrazolium salt based quantitative colorimetric assay; type: functional, cell-based
[3] = Cytotoxicity against mouse LM3 cells by tetrazolium salt based quantitative colorimetric assay; type: functional, cell-based
MCF7 = test: Cytotoxicity against human MCF7 cells by tetrazolium salt based quantitative colorimetric assay; type: functional, cell-based
NCI-H446 = test: Cytotoxicity against human NCI-H446 cells by tetrazolium salt based quantitative colorimetric assay; type: functional, cell-based
[4] = Cytotoxicity against human SGC7901 cells by tetrazolium salt based quantitative colorimetric assay; type: functional, cell-based; settings: SGC-7901
SW1990 = test: Cytotoxicity against human SW1990 cells by tetrazolium salt based quantitative colorimetric assay; type: functional, cell-based
SW480 = test: Cytotoxicity against human SW480 cells by tetrazolium salt based quantitative colorimetric assay; type: functional, cell-based
U-251 = test: Cytotoxicity against human U251 cells by tetrazolium salt based quantitative colorimetric assay; type: functional, cell-based
Artemia salina = test: Cytotoxicity in brine shrimp; type: functional; settings: read-out: LD50 (the source's name)
Staphylococcus aureus = test: Antimicrobial activity against Staphylococcus aureus EMBLC-2 by XTT assay; type: functional; outline: as §1
Aeromonas hydrophila = test: Antimicrobial activity against Aeromonas hydrophila QDIO-1 by XTT assay; type: functional; outline: as §1
Vibrio harveyi = test: Antimicrobial activity against Vibrio harveyi QDIO-7 by XTT assay; type: functional; outline: as §1

COc1ccc([C@@H]2SS[C@@]34C[C@]5(O)[C@H](Cl)C=C[C@@H](O)[C@@H]5ON3C(=O)[C@@H]2N(C)C4=O)c(O)c1OC
MIC (Vibrio parahaemolyticus): 8 µg/mL (≈ 15.1 µM) | MIC (Gaeumannomyces graminis): 16 µg/mL (≈ 30.1 µM) | IC50 (A549): > 10 µM | IC50 (DU-145): > 10 µM | IC50 (HeLa): > 10 µM | IC50 (HepG2): > 10 µM | IC50 [1]: > 10 µM | IC50 [2]: > 10 µM | IC50 [3]: > 10 µM | IC50 (MCF7): > 10 µM | IC50 (NCI-H446): > 10 µM | IC50 [4]: > 10 µM | IC50 (SW1990): > 10 µM | IC50 (SW480): > 10 µM | IC50 (U-251): > 10 µM | LC50 (Artemia salina): 4.8 µM | MIC (Staphylococcus aureus): 8 µg/mL (≈ 15.1 µM) | MIC (Aeromonas hydrophila): 8 µg/mL (≈ 15.1 µM) | MIC (Vibrio harveyi): 32 µg/mL (≈ 60.3 µM)

COc1ccc([C@@H]2SS[C@@]34C[C@]5(O)[C@H](O)C=C[C@@H](O)[C@@H]5ON3C(=O)[C@@H]2N(C)C4=O)c(O)c1OC
IC50 (A549): > 10 µM | IC50 (DU-145): > 10 µM | IC50 (HeLa): > 10 µM | IC50 (HepG2): > 10 µM | IC50 [1]: > 10 µM | IC50 [2]: > 10 µM | IC50 [3]: > 10 µM | IC50 (MCF7): > 10 µM | IC50 (NCI-H446): > 10 µM | IC50 [4]: > 10 µM | IC50 (SW1990): > 10 µM | IC50 (SW480): > 10 µM | IC50 (U-251): > 10 µM | MIC (Staphylococcus aureus): 64 µg/mL (≈ 125 µM)

C=C(C)[C@H]1[C@H](OC(C)=O)C[C@H](C)[C@@]12CC=C(C)[C@@H](O)C2
IC50 (A549): > 10 µM | IC50 (DU-145): > 10 µM | IC50 (HeLa): > 10 µM | IC50 (HepG2): > 10 µM | IC50 [1]: > 10 µM | IC50 [2]: > 10 µM | IC50 [3]: > 10 µM | IC50 (MCF7): > 10 µM | IC50 (NCI-H446): > 10 µM | IC50 [4]: > 10 µM | IC50 (SW1990): > 10 µM | IC50 (SW480): > 10 µM | IC50 (U-251): > 10 µM

C=C(C)[C@H]1[C@H](OC(C)=O)C[C@H](C)[C@@]12CC=C(CO)[C@@H](O)C2
IC50 (A549): > 10 µM | IC50 (DU-145): > 10 µM | IC50 (HeLa): > 10 µM | IC50 (HepG2): > 10 µM | IC50 [1]: > 10 µM | IC50 [2]: > 10 µM | IC50 [3]: > 10 µM | IC50 (MCF7): > 10 µM | IC50 (NCI-H446): 5 µM | IC50 [4]: > 10 µM | IC50 (SW1990): > 10 µM | IC50 (SW480): > 10 µM | IC50 (U-251): > 10 µM

COc1cc2c(c(OC)c1OC)-c1ccc(OC)c(=O)cc1[C@@H](NC(C)=O)CC2 [COLCHICINE]
LC50 (Artemia salina): 8.1 µM
